In ChEMBL document CHEMBL1125748, “Non-steroidal antiandrogens. Design of novel compounds based on an infrared study of the dominant conformation and hydrogen-bonding properties of a series of anilide antiandrogens” (J Med Chem, 1991):

Legend:
[1] = target: T1, Androgen receptor (Rattus norvegicus) (UniProt P15207); assay: Inhibition of anti-androgenic activity in vivo on groups of five rats treated with seven daily subcutaneous doses of testosterone propionate at 200 ug/kg
T1 sequence (whole entry): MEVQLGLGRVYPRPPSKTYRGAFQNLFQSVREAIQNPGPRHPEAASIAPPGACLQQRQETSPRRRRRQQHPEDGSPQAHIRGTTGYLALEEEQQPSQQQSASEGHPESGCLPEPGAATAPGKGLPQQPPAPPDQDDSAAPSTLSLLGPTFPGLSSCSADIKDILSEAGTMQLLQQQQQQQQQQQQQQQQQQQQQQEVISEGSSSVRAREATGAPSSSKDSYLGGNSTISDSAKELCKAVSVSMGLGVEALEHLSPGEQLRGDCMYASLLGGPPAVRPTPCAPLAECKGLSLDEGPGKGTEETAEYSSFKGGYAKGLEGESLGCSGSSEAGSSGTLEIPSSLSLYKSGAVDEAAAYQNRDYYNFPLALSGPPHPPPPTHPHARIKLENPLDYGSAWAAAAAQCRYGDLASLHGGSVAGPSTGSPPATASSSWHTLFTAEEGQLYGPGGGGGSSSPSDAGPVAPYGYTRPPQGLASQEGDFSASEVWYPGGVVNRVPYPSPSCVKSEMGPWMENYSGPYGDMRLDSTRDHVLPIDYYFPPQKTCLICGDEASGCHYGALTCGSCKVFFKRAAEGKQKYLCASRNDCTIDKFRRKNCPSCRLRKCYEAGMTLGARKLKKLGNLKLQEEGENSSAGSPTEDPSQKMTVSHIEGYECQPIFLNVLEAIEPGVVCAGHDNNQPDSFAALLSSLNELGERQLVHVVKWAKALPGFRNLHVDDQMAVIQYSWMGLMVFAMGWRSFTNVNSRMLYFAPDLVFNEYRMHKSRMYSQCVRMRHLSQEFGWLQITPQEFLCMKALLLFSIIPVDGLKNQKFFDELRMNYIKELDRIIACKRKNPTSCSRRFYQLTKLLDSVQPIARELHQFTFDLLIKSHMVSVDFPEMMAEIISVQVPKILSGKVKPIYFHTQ

[2] = target: T1, Androgen receptor (Rattus norvegicus); assay: In vitro relative binding affinity for rat androgen receptor
[3] = Partition coefficient (logP); assay type: physicochemical; settings: octanol/water
[4] = target: T1, Androgen receptor (Rattus norvegicus); assay: Anti-androgenic activity in vivo on groups of five rats treated with seven daily oral doses of testosterone propionate at 200 ug/kg; assay type: functional, organism-based; settings: in the assay text read “seven daily subcutaneous doses” for “seven daily oral doses”
Procedure, shortened: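 Male rats, five per group, castrated at 24 days of age, then given testosterone propionate 200 µg/kg subcutaneously daily for seven days. Antiandrogen was given orally, daily, over the same seven days. Rats were killed 24 h after the last dose and seminal vesicles weighed. Percent inhibition of testosterone-stimulated weight was taken against a running castrate control, and ED50 was read from the dose-response curve.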

[5] = target: T1, Androgen receptor (Rattus norvegicus); assay: In vitro relative binding affinity for rat Androgen receptor

| Structure (SMILES) | relative binding affinity (RBA) [2] | logP [3] | also measured |
| --- | --- | --- | --- |
| Cc1c(C(C)(O)C(F)(F)F)[nH]c2ccccc12 (configuration not stated) | 6.7 |  | inhibition [1]: 33% |
| CC(O)(C(=O)Nc1ccc([N+](=O)[O-])c(C(F)(F)F)c1)C(F)(F)F (configuration not stated) |  | 3.21 |  |
| CC(=O)C(O)(/C=C/c1ccc(Cl)c(Cl)c1)C(F)(F)F (configuration not stated) | 0.4 |  |  |
| CC(C)(O)C(=O)Nc1ccc(Cl)cc1 |  | 2 |  |
| OC(/C=C/c1ccc(Cl)c(Cl)c1)(CCl)C(F)(F)F (configuration not stated) | 1.8 |  | ED50 [4]: 2 mg/kg |
| OC(/C=C/c1ccc(Cl)c(Cl)c1)(C(F)(F)F)C(F)(F)F | < 0.2 |  |  |
| CC(O)(CF)C(=O)Nc1ccc([N+](=O)[O-])c(C(F)(F)F)c1 (configuration not stated) |  | 3.5 | relative binding affinity (RBA) [5]: 5.9 |
| CC(C)(O)C(=O)Nc1ccc([N+](=O)[O-])c(C(F)(F)F)c1 [HYDROXYFLUTAMIDE] | 2.1 | 2.7 |  |
| CC(C)C(=O)Nc1ccc([N+](=O)[O-])c(C(F)(F)F)c1 [FLUTAMIDE] |  | 3.35 |  |
| CC(O)(C(=O)Nc1ccc([N+](=O)[O-])c(C(F)(F)F)c1)C(F)F (configuration not stated) |  | 3.76 |  |
| N#CCC(O)(/C=C/c1ccc(Cl)c(Cl)c1)C(F)(F)F (configuration not stated) | 3.6 |  | ED50 [4]: 2.5 mg/kg |
| CC(C(=O)Nc1ccc([N+](=O)[O-])c(C(F)(F)F)c1)C(F)(F)F (configuration not stated) |  | 3.71 |  |
| CC(O)(/C=C/c1ccc(Cl)c(Cl)c1)C(F)(F)F (configuration not stated) |  |  | relative binding affinity (RBA) [5]: < 0.2 |
| NC(=O)CC(O)(/C=C/c1ccc(Cl)c(Cl)c1)C(F)(F)F (configuration not stated) | 0.5 |  | ED50 [4]: 2.5 mg/kg |
| CN(C(=O)C(C)(C)O)c1ccc([N+](=O)[O-])c(C(F)(F)F)c1 |  | 3.06 |  |
| CC(C)(O)C(=O)Nc1ccc([N+](=O)[O-])cc1 |  | 1.61 |  |
